This is an account of results in ChEMBL document CHEMBL2086279, “Synthesis of novel Schiff base analogues of 4-amino-1,5-dimethyl-2-phenylpyrazol-3-one and their evaluation for antioxidant and anti-inflammatory activity” (Bioorg Med Chem, 2012).

Series [1] relates to Radical scavenging activity. The series can be described thus: Antioxidant activity assessed as DPPH free radical scavenging activity incubated for 30 mins. The class given is functional. In short, it runs like this: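 Blois method, modified: 0.1 ml sample in ethanol (2.5–20 mg/mL) mixed with 4 ml 1.5 × 10^-5 M DPPH, kept dark at room temperature 30 min; absorbance at 520 nm used to calculate % radical scavenging.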
(The DPPH test is a chemical assay of radical scavenging.)

Series [2] in a line: Solubility in DMSO. The class given is physicochemical.
The subject of series [3] is RAW264.7. The series can be described thus: Cytotoxicity against mouse RAW264.7 cells assessed as change in cell viability at 50 ug/mL incubated for 24 hrs by MTT assay. Particulars: raw264.7, 24 h. The class given is cell-based. Summed up: (§1)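 RAW264.7 (passage ≤20, DMEM/10% FBS) seeded 5 × 10^4 cells/well, exposed to compound 24 h; MTT (5 mg/ml stock) added 4 h, formazan dissolved in 0.04 N HCl/isopropyl alcohol, OD read at 570 and 630 nm.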
In general terms: Tetrazolium dyes change colour on reduction, which living cells bring about.

The test system of series [4] is RAW264.7. The series can be described thus: Cytotoxicity against mouse RAW264.7 cells assessed as change in cell viability at 12 ug/mL incubated for 24 hrs by MTT assay. The class given is cell-based. The note with it: raw264.7, 24 h. Summed up:
as §1

For series [5], the system named is RAW264.7. As to the kind of experiment: Inhibition of COX2 mRNA expression in mouse RAW264.7 cells at 50 ug/mL pre-treated for 30 mins before LPS stimulation measured 24 hrs post LPS challenge by RT-PCR. The class given is functional, cell-based. In short, it runs like this:
(§2)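 Cells pretreated with compound 30 min, then LPS 200 ng/mL for 24 h; total RNA extracted with TRIzol, quality checked by 260/280 absorbance; iNOS and COX-2 mRNA assessed by RT-PCR with gene-specific primers.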

Series [6] has as its system RAW264.7. The series can be described thus: Antiinflammatory activity in mouse RAW264.7 cells assessed as inhibition of LPS-induced nitric oxide production pre-treated for 30 mins before LPS stimulation measured 24 hrs post LPS challenge by Griess assay. The class given is functional, cell-based. Summed up:
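LPS 200 ng/mL for 24 h after 30 min pretreatment at various concentrations; cells seeded 5 × 10^5/well overnight at 37 °C in DMEM/10% FBS. Nitrite in medium read with Griess reagent (1% sulfanilamide, 0.1% N-1-naphthylenediamine dihydrochloride, 2.5% phosphoric acid), 10 min, absorbance 570 nm, quantified against sodium nitrite standard curve.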

The subject of series [7] is RAW264.7. As to the kind of experiment: Cytotoxicity against mouse RAW264.7 cells assessed as change in cell viability at 6 ug/mL incubated for 24 hrs by MTT assay. The class given is cell-based. Particulars: raw264.7, 24 h. In short, it runs like this:
as §1

In series [8] the test system is RAW264.7. As to the kind of experiment: Inhibition of iNOS mRNA expression in mouse RAW264.7 cells pre-treated for 30 mins before LPS stimulation measured 24 hrs post LPS challenge by RT-PCR. The class given is functional, cell-based. Summed up: as §2
The test system of series [9] is RAW264.7. As to the kind of experiment: Cytotoxicity against mouse RAW264.7 cells assessed as change in cell viability at 25 ug/mL incubated for 24 hrs by MTT assay. Particulars: raw264.7, 24 h. The class given is cell-based. Summed up: as §1

Each structure is given as a SMILES string. Calls of active or inactive are those of the source. The rule behind the calls is not given here.

As to `Cc1c(/N=C/c2ccc(O)cc2)c(=O)n(-c2ccccc2)n1C`, the IC50 (in general, the concentration at which inhibition is half-maximal) in series [1] is 18.8 µM.
Take `Cc1c(/N=C/c2c(O)cc(O)cc2O)c(=O)n(-c2ccccc2)n1C`: in [1], the half-maximal inhibitory concentration (IC50) was 0.44 µM. The solubility entry in series [2] is given as “Insoluble”.
`COc1ccc(/C=N/c2c(C)n(C)n(-c3ccccc3)c2=O)cc1OC`: the IC50 in series [1] turned out to be 7.27 µM.
`Cc1c(/N=C/c2ccc(O)c(O)c2)c(=O)n(-c2ccccc2)n1C`: the Activity result in the series with RAW264.7 [3] is “Non-toxic”; with RAW264.7 [4], “Non-toxic”; in the series on RAW264.7 [6], “Dose-dependent effect”; in the series with RAW264.7 [7], “Non-toxic”; in the series on RAW264.7 [9], “Non-toxic”. The concentration for half-maximal inhibition (IC50) in [1] turned out to be 0.93 µM. For the same compound, the inhibition result in the series on RAW264.7 [5] is “Active”. Moreover, the inhibition entry with RAW264.7 [8] is “Dose-dependent effect”.
`COc1ccc(/C=N/c2c(C)n(C)n(-c3ccccc3)c2=O)cc1`: in series [1], the half-inhibitory concentration (IC50) is 15.3 µM.
The same measure, in the same setting: for `COc1ccc(/C=N/c2c(C)n(C)n(-c3ccccc3)c2=O)c(OC)c1` the value was 14.5 µM; for `Cc1c(/N=C/c2ccccc2/C=N/c2c(C)n(C)n(-c3ccccc3)c2=O)c(=O)n(-c2ccccc2)n1C`, 3.14 µM; for `Cc1c(/N=C/c2ccccc2C=O)c(=O)n(-c2ccccc2)n1C`, 34.5 µM.
On the same count and under the same terms, for `COc1ccc(/C=N/c2c(C)n(C)n(-c3ccccc3)c2=O)cc1C` the value was 5.22 µM; for `Cc1c(/N=C/c2ccccc2)c(=O)n(-c2ccccc2)n1C`, 31.3 µM.
Same read-out and setting: for `O=C1O[C@H]([C@@H](O)CO)C(O)=C1O` [ASCORBIC ACID] the value was 0.41 µM; for `Cc1c(/N=C/c2ccc(Cl)cc2)c(=O)n(-c2ccccc2)n1C`, 31.7 µM.
For `COc1cc(/C=N/c2c(C)n(C)n(-c3ccccc3)c2=O)cc(OC)c1O`, the IC50 in series [1] stood at 1.66 µM.
The same measure, in the same setting: for `Cc1c(/N=C/c2ccc(O)cc2O)c(=O)n(-c2ccccc2)n1C` the value was 2.5 µM.
